Bioassay records: PubChem, Broad Institute
Only some compounds are listed: those with a hit (about 2.4% of all), similar ones and a draw of the others.
Rtt109 HAT inh – blocks Candida albicans Rtt109/Vps75 acetyltransferase activity | inhibition, % at 34.9 µM | purified Rtt109/Vps75, ThioGlo CoA-SH fluorescence, 4 h | AID 540336 | 330,000 tested, 0.16% active | Q5AAJ8;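 active = inhibition of at least 50% in every replicate; inconclusive = best replicate reaches 50% inhibition but some replicates fall short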
Env fusion inh – blocks HIV Env-driven cell-cell fusion; HeLa-JRFL Env/CEM21 cell fusion, luciferase; inhibition, % at 12.3 µM; 360,000 tested, 1.1% active; AID 651610;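 active = mean replicate inhibition score of at least 50 and every replicate individually at or above 50; inconclusive = only one of the two criteria met; inactive = mean below 50 and not all replicates reaching 50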;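 note: 0% = plate neutral controls and 100% = maraviroc near 300 nM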
Cneo AK release – causes C. neoformans cell lysis; adenylate kinase release luminescence, 4 h; normalised: neutral wells 0, clomiphene wells 100; lysis activity, % at 15 µM; 360,000 tested, 0.2% active; AID 651654;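 active = mean lysis activity across replicates of at least 80%, whatever share of replicates individually reach that level; inactive = mean lysis activity below 80%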
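Assay system: C. neoformans cells. Amount: yeast cell density of 5 × 10^6 cells/mL. Technique: AK luminescence. Buffer or medium: YPD. Times: static 4 h at 37 °C with compound, 1 h detection. Dosing: single-point compound dose. Read-out: lysis from increased AK signal.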
INS-1E GSIS act – GLuc luminescence reporter in INS-1E cells, primary screen for activators of glucose-dependent secretion of insulin; activation, % at 16.6 µM; INS-1E GLuc reporter insulin secretion, 2-3 h; AID 743287; 370,000 tested, 0.61% active;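 active = lowest replicate activation of at least 40%, so every replicate reaches that level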;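 note: 0% = median of neutral control wells and 100% = median of IBMX positive control wells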
dFosB act-1 – activators of mouse delta FosB homodimer; P13346; purified delta FosB, TAMRA-CDK5 oligo fluorescence polarization; percent of positive-control signal above neutral wells; activation, % at 25 µM; 340,000 tested, 0.99% active; AID 493131;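 active = mean activation above about 17%, with every replicate also reaching it, limit read from the data, passing the limit was not always enough; inconclusive = only one of the two conditions met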
Target sequence (P13346 whole entry, looked up): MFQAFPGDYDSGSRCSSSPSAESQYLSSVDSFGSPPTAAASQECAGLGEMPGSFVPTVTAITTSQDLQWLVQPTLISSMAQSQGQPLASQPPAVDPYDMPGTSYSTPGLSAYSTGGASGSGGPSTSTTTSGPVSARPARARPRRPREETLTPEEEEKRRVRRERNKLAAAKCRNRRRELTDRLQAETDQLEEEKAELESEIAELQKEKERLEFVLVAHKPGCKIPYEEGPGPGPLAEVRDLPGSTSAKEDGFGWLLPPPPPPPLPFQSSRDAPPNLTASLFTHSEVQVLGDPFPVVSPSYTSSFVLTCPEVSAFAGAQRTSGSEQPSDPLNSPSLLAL
miR-122 sensor – miR-122 inhibition in Huh7 cells; Huh7 miR-122 Renilla luciferase sensor, 48 h; neutral wells = 0, positive control = 100; activation (reporter increase), % at 12.5 µM; 340,000 tested, 0.3% active;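 active = mean replicate activation score at least 90 and every replicate individually at or above 90; inconclusive = only one of the two criteria met; inactive = neither criterion met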;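 note: higher luciferase means less miR-122 activity so hits act as miR-122 inhibitors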
dFosB act-2 – activators of mouse delta FosB homodimer DNA binding | activation, % at 24.9 µM | AID 588690 | 2,400 tested, under 10 active | shares compounds with dFosB act-1 | purified delta FosB, TAMRA-CDK5 oligo fluorescence polarization; normalised: neutral wells 0, positive control 100;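 active = highest replicate activation at or above 34% and every replicate reaching that threshold; inconclusive = meets only one of the two criteria; inactive = meets neither criterion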;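 note: higher polarization means more probe DNA bound by delta FosB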
An asterisk follows results filed as active; ? = inconclusive; . = not tested or not shown; [ ] = another dose, or the depositor's remark.

SMILES	Rtt109 HAT inh	Env fusion inh	Cneo AK release	INS-1E GSIS act	dFosB act-1	miR-122 sensor	dFosB act-2
Oc1ccc(C[C@H]2CNC(=S)N2CC2CCCN2C[C@H](Cc2ccc(O)cc2)N2C[C@H](Cc3ccccc3)N(CCc3ccccc3)C2=S)cc1 (some centres not stated)	11	13	-2	1	65*	5	6
O=C(Nc1ccc(Cl)cc1)C1Cc2c(-c3ccccc3Oc3ccccc3)ccnc2O1 (configuration not stated)	.	-14	1	-27	.	-7	.
O=C(NCCc1ccc(Cl)cc1)C1CCC(CNc2nc(=S)[nH]c3ccccc23)CC1 (configuration not stated)	3	-18	-1	-16	72*	6	6
COc1ccc(S(=O)(=O)N(C)C)cc1NC(=O)C1CCN(c2ncnc3sc(C)c(C)c23)CC1	0	.	-1	-2	47*	-3	0
Cc1nc2c(sc(=S)n2Cc2ccco2)c(=O)n1CC(=O)Nc1ccccc1	3	-1	-1	-13	34*	1	1
C[C@H](CO)N1C[C@H](C)[C@@H](CN(C)Cc2ccc(C(=O)Nc3ccccc3N)cc2)Oc2ccc(NC(=O)c3ccncc3)cc2C1=O	.	.	.	36	.	.	.
CCOC(=O)C1=C(COC(=O)c2ccc(C)s2)NC(=O)NC1C (configuration not stated)	2	.	.	0	-4	-3	.
N#Cc1c(N)nc(SCC(=O)NCc2ccc3c(c2)OCO3)c(C#N)c1-c1cccs1	-6	.	4	.	12	-6	.
Cc1ccsc1C(=O)N1CCC(N2CCC(C(=O)NCC3CCCO3)CC2)CC1 (configuration not stated)	-5	-4	.	8	35*	.	0
N#CNC(N)=Nc1cccc(Cl)c1	0	-130	0	.	22*	13	-7
Cc1cc(S(=O)(=O)Nc2ccccc2C)ccc1F	-15	.	-1	6	5	32	.
O=C(COC(=O)c1ccc[nH]c1=O)Nc1ccc(S(=O)(=O)N2CCCC2)cc1	15	19	.	-1	-6	.	.
CCOc1cc(/C=N/N=C(/N)c2nonc2N)cc(Br)c1OCc1ccc(Cl)cc1	-5	-13	.	.	34*	.	1
CCCC#Cc1ccc([C@@H]2[C@H](CO)N3C(=O)CN(C(=O)Nc4ccccc4)C[C@@H]23)cc1	.	.	.	-17	.	.	.
O=C(Nc1ccc(F)cc1)N[C@@H]1C=C[C@H](CC(=O)N2CCOCC2)O[C@H]1CO	.	-21[16.7 µM]	0	-1	.	5[16.7 µM]	.
CC(C)CN(C(=O)COC(=O)C(C)N1C(=O)c2ccccc2C1=O)c1c(N)n(Cc2ccccc2)c(=O)[nH]c1=O (configuration not stated)	-2	2	.	21	37*	.	3
CC(=O)c1cccc(NC(=S)N2CCc3ccccc32)c1	5	-37	-2	13	-4	.	.
Cc1ccc(NC(=O)c2c(C)nc3ccccn23)cc1C	-9	-80	.	2	0	.	.
COc1ccc(C(OC(=O)c2cccs2)C(=O)NCC2CCCO2)cc1 (configuration not stated)	-1	1	0	.	-1	.	.
CCn1cc(Br)c(C(=O)Nc2sc3c(c2C(N)=O)CCCC3)n1	-11	.	-2	.	76*	.	0
COc1ccc(S(=O)(=O)NC2CC3CCC2C3)cc1Br (configuration not stated)	-1	-7	3	-11	-4	84	.
CC(=O)N(C)C[C@H]1Oc2ccc(N)cc2C(=O)N(C)C[C@H]1C	.	.	.	-1	.	.	.
COc1ccc(C(=O)Nc2ccc(C(=O)NCCc3ccc(OC)c(OC)c3)cc2)cc1	-5	3	1	-18	41*	-1	3
Cc1ccc(O)c(C(=O)c2cc(C#N)c3nc4ccccc4n3c2)c1	-19	-3	.	-3	24*	7	8
CCC(=O)N1CC(=O)N2[C@@H](CO)[C@H](c3ccc(C#Cc4cccc(OC)c4)cc3)[C@@H]2C1	.	.	.	4	.	.	.
SMILES	Rtt109 HAT inh	Env fusion inh	Cneo AK release	INS-1E GSIS act	dFosB act-1	miR-122 sensor	dFosB act-2
O=C(C[C@H]1C/C=C\CC[C@H](Cc2ccc(F)cc2)C(=O)O[C@H](c2ccccc2)CNC1=O)N[C@H](CO)Cc1ccccc1	6	-33	-1	20	48*	-11	0
C[C@H]1CN([C@@H](C)CO)C(=O)Cc2cc(N(C)C)ccc2O[C@@H]1CN(C)Cc1ccc(C(=O)Nc2ccccc2N)cc1	.	-52[16.7 µM]	6	26	.	27[16.7 µM]	.
O=C(CN1C(=O)c2ccccc2C1=O)NCC(=O)OCC(=O)c1ccc(Br)cc1	2	.	.	.	46*	-1	6
CO[C@H]1CN(C)C(=O)c2cc(NC(=O)C3CCOCC3)ccc2OC[C@@H](C)N(C(=O)c2ccccc2)C[C@H]1C	.	.	.	4	.	9[16.7 µM]	.
C[C@@H]1CCCCO[C@@H](CN(C)Cc2ccc(C(=O)O)cc2)[C@H](C)CN([C@H](C)CO)C(=O)c2cc(NC(=O)c3ccccc3)ccc2O1	.	-13[16.7 µM]	48	6	.	2[16.7 µM]	.
CCCNC(=O)N1CC2(CN(Cc3ccc(OC)cc3)C2)c2c(n(C)c3cc(OC)ccc23)[C@@H]1CO	.	.	.	-2	.	.	.
O=C(/C=C/c1cc2c(cc1Br)OCO2)NCc1ccc(F)cc1	-3	.	-4	-8	25*	-2	1
C[C@H](CO)N1C[C@H](C)[C@@H](CN(C)S(=O)(=O)c2cn(C)cn2)Oc2c(NC(=O)CCC(F)(F)F)cccc2C1=O	.	.	.	27	.	.	.
COc1ccc(C2c3c(ncn(Cc4ccco4)c3=N)Oc3ccc4ccccc4c32)cc1 (configuration not stated)	-1	-13	4	.	45*	28	-1
Cc1cccc(-c2ccc([C@@H]3[C@@H](CO)N4C(=O)CN(C(=O)c5cnccn5)C[C@@H]34)cc2)c1	.	.	.	-11	.	.	.
CC(C)[C@H]1C(=O)N[C@@H](c2ccc3c(c2)OCO3)CC=CC[C@H](C)Oc2ccccc2C(=O)N1C (mixture of isomers)	.	.	.	-8	.	.	.
O=C(C[C@H]1CC[C@H](NC(=O)c2ccncc2)[C@@H](CO)O1)NCC1CC1	.	-19[16.7 µM]	42	9	.	.	.
CN(C)CC(=O)N1[C@@H](CO)[C@H](c2ccccc2)C12CN(C(=O)C1CCCC1)C2	.	.	.	5	.	.	.
O=C(Cc1csc(Nc2nc(=S)[nH]c3ccccc23)n1)NCc1ccccc1Cl	9	.	-1	6	49*	-2	7
COc1ccccc1NC(=O)Nc1ccc2c(c1)C(=O)N(C)C[C@H](OC)[C@H](C)CN[C@@H](C)CO2	.	-20[16.7 µM]	-6	1	.	.	.
Nc1cc(=O)[nH]c(SCC(=O)Nc2ccc([N+](=O)[O-])cc2)n1	-2	9	0	2	-8	-2	.
